XiGFP reactiv = activators of inactive X chromosome reactivation, primary screen, imaging, XiGFP fibroblasts, GFP high-content imaging, set 2; XiGFP mouse fibroblasts, % GFP-positive cells imaging, 3 d; cells co-treated with 5-aza-dC sensitizer; scaled so ellipticine positive control = 100%; 360,000 compounds, 0.055% hits; activation, % at 7.58 µM;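 active = mean normalized replicate activation at least 10% and every replicate at or above 10%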;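 note: 0% = median of on-plate neutral control wells and 100% = ellipticine 6 µM median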
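Material: XiGFP fibroblasts, SV40-immortalized; Buffer or medium: DMEM containing 5-aza-dC; Compound dosing: single point; Times: 3 days compound exposure.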
dFosB act = activators of delta FosB homodimer, primary screen, biochemical, fluorescence polarization, TAMRA-CDK5 oligo, single point | activation, % at 25 µM | Protein FosB (Mus musculus), P13346 | 340,000 compounds, 0.99% hits | purified delta FosB; percent of positive-control signal above neutral wells | AID 493131, 2011;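 active = mean activation above about 17%, with every replicate also reaching it, limit read from the data, passing the limit was not always enough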
Target sequence (P13346 whole entry, looked up): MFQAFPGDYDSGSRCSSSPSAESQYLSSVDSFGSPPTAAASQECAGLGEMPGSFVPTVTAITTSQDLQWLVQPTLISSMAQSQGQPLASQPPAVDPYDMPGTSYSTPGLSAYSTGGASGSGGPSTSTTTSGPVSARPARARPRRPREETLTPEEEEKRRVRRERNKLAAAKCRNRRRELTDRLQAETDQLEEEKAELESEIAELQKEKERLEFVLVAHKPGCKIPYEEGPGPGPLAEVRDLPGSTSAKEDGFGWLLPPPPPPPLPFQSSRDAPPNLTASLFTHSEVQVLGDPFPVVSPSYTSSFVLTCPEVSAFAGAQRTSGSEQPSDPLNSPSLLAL
SR-BI DiI-HDL act = activators of SR-BI mediated DiI-HDL uptake, primary screen, ldlA[mSR-BI] CHO cells, DiI fluorescence | 3 h; 100 = double the neutral-control signal | activation, % at 12.5 µM | 320,000 compounds, 0.096% hits | AID 504775, 2011;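 active = mean replicate activation of at least 60% and every replicate at or above 60%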;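 note: 0% = median plate neutral-control signal and 100% = twice that signal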
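Test system: SR-BI-overexpressing, LDLR-lacking CHO cells; Medium: Ham's F12 with 0.5% BSA, HEPES 25 mM, pH 7.4; Schedule: 3 h, 37 °C; Technique: bottom-read fluorescence, 550/595 nm.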
Ecoli rRNA inh = reduced GFP signal of wild-type E. coli, primary screen, bacterial rRNA inhibitor project, GFP/RFP fluorescence, OD600, single point. E. coli WT GFP vs humanized-ribosome RFP mutants, 24 h; hits give low values; DMSO median 0, no signal -100. GFP signal change (wild-type ribosome), % (no concentration beside the values). 350,000 compounds, 1.6% hits. AID 720706, 2013;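 active = significant combined selectivity score with lowered wild-type GFP, culture density cut under 30%, mutant RFP and density less affected; inactive = any of these conditions unmet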
PvdQ acylase = P. aeruginosa PvdQ acylase inhibitors, primary screen, biochemical, fluorescence, plate reader and imaging, single point; AID 488965, 2010; PvdQ acylase [Pseudomonas aeruginosa LESB58]; inhibition, % at 10 µM; 340,000 compounds, 0.063% hits; purified PvdQ acylase; in the data active = inhibition above about 30%, passing the limit was not always enough;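 note: 0% = vehicle neutral wells and 100% = reference inhibitor wells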
SR-BI DiI inh = inhibitors of SR-BI mediated HDL lipid uptake, primary screen, ldlA[mSR-BI] cells, fluorescence, single point. 320,000 compounds, 0.96% hits. ldlA[mSR-BI] CHO cells, DiI-HDL uptake fluorescence, 3 h. inhibition, % at 12.5 µM;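 active = mean replicate inhibition of at least 70% and a set share of replicates each scoring 70 or more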;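 note: 0% = median of neutral control wells and 100% = median of positive control wells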
Active calls of the source: *; . = not tested or not shown. Only some compounds are listed: those with a hit (about 2.6% of all), similar ones and a draw of the others.

SMILES	XiGFP reactiv	dFosB act	SR-BI DiI-HDL act	Ecoli rRNA inh	PvdQ acylase	SR-BI DiI inh
CCN1/C(=C/c2ccc3cc(C)cc(C)c3[n+]2CC)Sc2cc(C)ccc21	110*	-178	-68	13	-11	68
O=C(CC(Nc1ccccc1Cl)C(=O)O)c1ccccc1 (stereo unspecified)	0	-5	11	9	-11	-11
O/N=C/c1ccnc(SCc2ccc(Cl)cc2)n1	0	-5	2	-5	-8	-2
O=C(Nc1ccc(Cl)c(Cl)c1)N1CCSCC1	.	-6	320*	.	-13	-320
Cc1cc(NC(=O)c2cccc(S(=O)(=O)N3CCCCCC3)c2)n(-c2ccccn2)n1	.	2	-82	.	16	82*
O=[N+]([O-])c1ccc(N2CCCCC2)cc1	0	3	5	.	48*	-5
C[C@@H]1CN([C@@H](C)CO)C(=O)c2cc(NC(=O)Nc3ccccc3)ccc2O[C@@H](C)CCCCO[C@@H]1CN(C)CC1CCCCC1	0	.	.	5	.	.
O=C(CCNC(=O)N1CC(=O)Nc2ccccc21)NCc1ccccc1Cl	0	.	.	0	.	.
COC(=O)CNC(=O)CNC(=O)c1nn(-c2ccc(OC)c(OC)c2)c(=O)c2ccccc12	0	-9	0	10	-9	0
CCn1cc(C(=O)OCC(=O)Nc2ccc(C(C)C)cc2)c(=O)c2ccc(C)nc21	0	-13	10	-23*	2	-10
Cc1ccc(S(=O)(=O)Nc2ccc3c(c2)C(=O)N([C@H](C)CO)C[C@H](C)[C@@H](CN(C)Cc2ccc(-c4ccccc4)cc2)O3)cc1	0	2	76*	1	-11	-76
Cc1cc(Cl)ccc1C1=CC(=O)C[C@H](c2ccc(F)cc2)C1	0	-2	-18	-1	-10	18
Cn1nnnc1Sc1ncnc2scc(-c3ccccc3C(F)(F)F)c12	0	1	32	-18*	-11	-32
N#Cc1nc(COc2ccc(Cl)cc2Cl)oc1N1CCN(c2ccccc2)CC1	.	-8	118*	.	-12	-118
O=C(O)c1ccccc1C(=O)NCc1c(Cl)cccc1Sc1ccc(Cl)cc1	0	5	15	-29*	27	-15
O=C1Nc2ccccc2/C1=C/c1ccccc1F	0	-11	-13	-29*	-4	13
C[C@H](CO)N1C[C@H](C)[C@H](CN(C)C)Oc2cc(/C=C/c3ccccc3)ccc2S1(=O)=O	0	.	.	3	.	.
NC(=O)C1CCN(C(=O)CN(C2CCCCC2)S(=O)(=O)c2ccc(F)cc2)CC1	0	-4	7	-26*	-8	-7
Cc1cc(CNC(=O)c2cccc3c2C(=O)c2ccc(-c4ccc(F)cc4OCc4ccccc4)cc2S3(=O)=O)c(C(F)(F)F)o1	0	2	-90	-3	-1	90*
O=[N+]([O-])c1ccc(N2CCCCC2)nc1	0	-6	24	14	39*	-24
Cc1nnn(-c2nonc2N)c1C(=O)N/N=C/c1ccccc1O	0	104*	-57	.	2	57
COc1cc(/C=C/c2ccc3cccc([N+](=O)[O-])c3n2)ccc1OCC#N	0	-1	-63	4	-8	63
O=C(C[C@H]1C[C@@H]2c3cc(NC(=O)NC4CCCC4)ccc3O[C@@H]2[C@@H](CO)O1)NCCc1ccccc1	0	.	.	1	.	.
COc1ccccc1N1CCN(C(=O)c2ccccc2NC(=O)C2CCCCC2C(=O)O)CC1 (stereo unspecified)	0	3	-2	.	5	2
Cc1cc(/C=C(\C#N)C(=O)N2CCOCC2)c(C)n1C1CCCC1	0	1	13	-22*	-11	-13
SMILES	XiGFP reactiv	dFosB act	SR-BI DiI-HDL act	Ecoli rRNA inh	PvdQ acylase	SR-BI DiI inh
CC1(c2nnc(-c3ccccc3)o2)CC(c2c(Cl)cccc2Cl)=NO1 (stereo unspecified)	0	5	-2	-29*	4	2
COc1ccccc1S(=O)(=O)N(C)C[C@H]1OCc2cn(nn2)CCCC(=O)N([C@@H](C)CO)C[C@@H]1C	0	.	.	25	.	.
COc1ccc(/C=N/NC(=O)c2ccc(COc3cccc4cccnc34)cc2)cc1O	0	6	.	-21	5	.
O=C(c1c[nH]c(C(=O)C(Cl)(Cl)Cl)c1)c1ccc(F)cc1F	0	2	0	-2	-15	0
CCOc1ccc(OCCn2c(=S)[nH]c3c(N)ncnc32)cc1	0	-18	5	-31*	-19	-5
COc1ccc(O)c(/C=N/NC(=O)c2ccc(CSc3nc(C)cc(C)n3)cc2)c1	0	3	-125	.	3	125*
Cc1ccc(OCc2nnc(SCC(=O)Nc3nccs3)n2-c2ccccc2)cc1C	.	-8	13	.	2	-13
CCOC(=O)N1CCC(Nc2c(-c3ccccc3)c(=O)c2=O)CC1	.	-4	-21	.	-9	21
OC(COCc1cccs1)CN1CCN(c2ccccn2)CC1 (stereo unspecified)	.	9	-7	.	1	7
COc1cccc(N2CCN(C(=O)CCSCc3ccccc3F)CC2)c1	0	-9	1	-35*	-6	-1
CN(c1ccccc1)S(=O)(=O)c1cccc(C(=O)Nc2ccc(N3CCOCC3)cc2)c1	0	-7	-86	-14	-25	86*
O=C(Oc1ccc(/C=N/O)cc1)c1ccccc1Cl	0	-8	-4	-29*	7	4
CN(CC(=O)Nc1ccc(Cl)cc1)S(=O)(=O)c1ccc2c(c1)n(C)c(=O)c(=O)n2C	0	12	9	4	-8	-9
COC(=O)C(O)(CC(=O)Nc1cc(OC)c(OC)c(OC)c1)C(F)(F)F (stereo unspecified)	.	-3	23	.	-7	-23
C[C@@H]1CN([C@@H](C)CO)C(=O)Cc2cc(NC(=O)Nc3ccc(F)cc3)ccc2O[C@@H]1CN(C)Cc1ccc(Cl)c(Cl)c1	0	1	93*	1	-3	-93
O=C(COc1ccc(Br)cc1)NCc1ccccn1	.	-7	13	6	6	-13
COc1cc(C(=O)Oc2cc(C)cc(C)c2)cc(OC)c1OC	.	4	-77	.	-18	77*

Compound activity: PubChem BioAssay, Broad Institute
